Experimental data reported in ChEMBL document CHEMBL3244100, “Effect of sparsomycin analogues on the puromycin-peptidyl transferase reaction on ribosomes” (J Med Chem, 1978).
Blank lines part the entries; values can stand above or below the compound they belong to. The source made the active and inactive calls. The rule behind the calls is not given here.

Tests used:
Bacterial 70S ribosome [1] = test: Competitive inhibition of peptidyl transferase activity of Escherichia coli ribosome using Ac[14C]-L-Phe-tRNA/puromycin as donor/acceptor substrate assessed as acetyl[14C]phenylalanylpuromycin formation by double reciprocal plot analysis
Outline: (§1)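 E. coli washed ribosomes (2.78 A260 units) charged with 20.8 pmol Ac[14C]Phe-tRNA in 100 mM Tris-Cl pH 7.5, 100 mM NH4Cl, 15 mM Mg(OAc)2, 0.65 mM DTT, 1.2 mM GTP, FWR, poly(U), 8 min at 28 °C. Mixture then added to puromycin with or without inhibitor, 28 °C. Product measured radiometrically. Ki from double reciprocal plots; highest concentration tested 2 × 10^-4 M.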

[2] = target: T1, Bacterial 70S ribosome (Bacteria) (UniProt P0A7V0+P60723+P0AG67+P0A7R5+P0A7R9+P0A7S3+P0A7S9+P0AG59+P0ADZ4+P0A7T3+P0AG63+P0A7T7+P0A7U3+P0A7U7+P68679+P0A7V3+P0A7V8+P0A7W1+P02358+P02359+P0A7W7+P0A7X3+P0A7J3+P0A7J7+P0AA10+P0ADY3+P02413+P0ADY7+P0AG44+P0C018+P0A7K6+P0A7L0+P0A7L3+P0AG48+P61175+P0ADZ0+P60624+P68919+P0A7L8+P0A7M2+P0A7M6+P60422+P0AG51+P0A7N1+P0A7M9+P0A7N4+P0A7N9+P0A7P5+P0A7Q1+Q2EEQ2+P0A7Q6+P60438+P62399+P0AG55+P0A7K2); test: Competitive inhibition of peptidyl transferase activity of Escherichia coli ribosome using Ac[14C]-L-Phe-tRNA/puromycin as donor/acceptor substrate assessed as acetyl[14C]phenylalanylpuromycin formation incubated with donor substrate/enzyme prior to puromycin addition
Outline: (§2)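 Ribosomes charged with Ac[14C]-L-Phe-tRNA as in the binding step (poly(U), GTP, FWR, Mg2+, 8 min, 28 °C). The charged mixture was preincubated with 10^-6 M inhibitor for 15 min at 28 °C before adding 10^-4 M puromycin. Ac[14C]Phe-puromycin formation was followed over time at 28 °C.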

[3] = target: T1, Bacterial 70S ribosome (Bacteria); test: Competitive inhibition of peptidyl transferase activity of Escherichia coli ribosome using Ac[14C]-L-Phe-tRNA/puromycin as donor/acceptor substrate assessed as acetyl[14C]phenylalanylpuromycin formation at 2 x 10^-4 M by double reciprocal plot analysis; outline: as §1
[4] = target: T1, Bacterial 70S ribosome (Bacteria); test: Competitive inhibition of peptidyl transferase activity of Escherichia coli ribosome using Ac[14C]-L-Phe-tRNA/puromycin as donor/acceptor substrate assessed as acetyl[14C]phenylalanylpuromycin formation at 10^-6 M preincubated for 15 mins prior to puromycin addition; outline: as §2
Bacterial 70S ribosome [5] = test: Competitive inhibition of peptidyl transferase activity of Escherichia coli ribosome using Ac[14C]-L-Phe-tRNA/puromycin as donor/acceptor substrate assessed as acetyl[14C]phenylalanylpuromycin formation by Dixon plot analysis

Compound: Cc1[nH]c(=O)[nH]c(=O)c1/C=C/C(=O)NC(CO)CSCc1ccccc1 (racemic)
Ki (Bacterial 70S ribosome [1]): 1210 nM

Compound: CSCSCC(CO)NC(=O)/C=C/c1c(C)nc(O)nc1O (racemic)
Ki (Bacterial 70S ribosome [1]): 1090 nM
inhibition [2]: Active

Compound: CCCSC[C@@H](CO)NC(=O)/C=C/c1c(C)[nH]c(=O)[nH]c1=O
inhibition [3]: inactive

Compound: CCCCCC(CO)NC(=O)/C=C/c1c(C)[nH]c(=O)[nH]c1=O (racemic)
Ki (Bacterial 70S ribosome [1]): 2300 nM

Compound: CSC[S@@+]([O-])CC(CO)NC(=O)/C=C/c1c(C)[nH]c(=O)[nH]c1=O (stereo partly specified) [SPARSOMYCIN]
Ki (Bacterial 70S ribosome [1]): 500 nM
inhibition [4]: Active

Compound: CCCSC[C@H](CO)NC(=O)/C=C/c1c(C)[nH]c(=O)[nH]c1=O
Ki (Bacterial 70S ribosome [1]): 1100 nM

Compound: CCCSCC(CO)NC(=O)/C=C/c1c(C)[nH]c(=O)[nH]c1=O (racemic)
Ki (Bacterial 70S ribosome [5]): 2000 nM
Ki (Bacterial 70S ribosome [1]): 2000 nM

inhibition [3]: inactive
Compound: Cc1[nH]c(=O)[nH]c(=O)c1/C=C/C(=O)NC(C)CO (racemic)
